Results as given in ChEMBL document CHEMBL2086346, “New artesunic acid homodimers: potent reversal agents of multidrug resistance in leukemia cells” (Bioorg Med Chem, 2012).

What was measured:
CCRF-CEM [1] = experiment: Selectivity ratio of IC50 for human CEM/ADR5000 cells to IC50 for human CCRF-CEM cells; type: functional
[2] = Cytotoxicity against human CEM/ADR5000 by CCK-8 assay; type: functional
How it was run: (§1)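 CCRF-CEM or P-glycoprotein-overexpressing CEM/ADR5000 leukemia cells in RPMI1640. CEM/ADR5000 maintained by treatment with 5000 ng/mL doxorubicin every other week for three days. Viability by CCK-8: reagent added, 3 h at 37 °C, absorbance 450 nm. IC50 from dose–response curves. At least two independent experiments, each with 6 parallel measurements (12 values per concentration), mean ± SEM.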

CCRF-CEM [3] = experiment: Cytotoxicity against human CCRF-CEM cells by CCK-8 assay; type: functional, cell-based; how it was run: as §1

Row | SMILES | Ratio IC50 (CCRF-CEM [1]) | IC50 [2] [nM] | IC50 (CCRF-CEM [3]) [nM]
1 | C[C@H]1[C@H](OC(=O)CCC(=O)NCCCNC(=O)CCC(=O)O[C@@H]2O[C@@H]3O[C@@]4(C)CC[C@H]5[C@H](C)CC[C@@H]([C@H]2C)[C@@]35OO4)O[C@@H]2O[C@@]3(C)CC[C@H]4[C@H](C)CC[C@@H]1[C@@]24OO3 | 0.17 | 200 | –
2 | C[C@H]1[C@H](OC(=O)CCC(=O)NCC(O)CNC(=O)CCC(=O)O[C@@H]2O[C@@H]3O[C@@]4(C)CC[C@H]5[C@H](C)CC[C@@H]([C@H]2C)[C@@]35OO4)O[C@@H]2O[C@@]3(C)CC[C@H]4[C@H](C)CC[C@@H]1[C@@]24OO3 (some centres not stated) | 0.56 | 1210 | 2160
3 | C[C@H]1[C@H](OC(=O)CCC(=O)NCc2cccc(CNC(=O)CCC(=O)O[C@@H]3O[C@@H]4O[C@@]5(C)CC[C@H]6[C@H](C)CC[C@@H]([C@H]3C)[C@@]46OO5)c2)O[C@@H]2O[C@@]3(C)CC[C@H]4[C@H](C)CC[C@@H]1[C@@]24OO3 | 0.94 | 1510 | 1600
4 | C[C@H]1[C@H](OC(=O)CCC(=O)NCCCCCCCCNC(=O)CCC(=O)O[C@@H]2O[C@@H]3O[C@@]4(C)CC[C@H]5[C@H](C)CC[C@@H]([C@H]2C)[C@@]35OO4)O[C@@H]2O[C@@]3(C)CC[C@H]4[C@H](C)CC[C@@H]1[C@@]24OO3 | 1.03 | 3040 | 2940
5 | C[C@@H]1CC[C@H]2[C@@H](C)C(=O)O[C@@H]3O[C@@]4(C)CC[C@@H]1[C@]32OO4 [ARTEMISININ] | 0.73 | – | –
6 | C[C@H]1[C@H](OC(=O)CCC(=O)O)O[C@@H]2O[C@@]3(C)CC[C@H]4[C@H](C)CC[C@@H]1[C@@]24OO3 [ARTESUNATE] | 0.67 | 1200 | –
7 | COc1cccc2c1C(=O)c1c(O)c3c(c(O)c1C2=O)C[C@@](O)(C(=O)CO)C[C@@H]3O[C@H]1C[C@H](N)[C@H](O)[C@H](C)O1 [DOXORUBICIN] | >140 | > 5200 | 37
